Experimental findings from ChEMBL document CHEMBL1157819, “Almiramides A-C: discovery and development of a new class of leishmaniasis lead compounds” (J Med Chem, 2010) are described below.

A short description of data set [1]: Selectivity index, ratio of IC50 for african green monkey Vero cells to IC50 for Leishmania donovani. The format is toxicity, cell-based. The note with it: read-out: Ratio IC50.
A further data set concerns Vero. Put plainly: Cytotoxicity against african green monkey Vero cells by MTT assay. In kind it is cell-based. The note with it: Chlorocebus sabaeus. Put shortly:
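Green monkey Vero kidney cells; cell proliferation read by MTT.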

In data set [2] the test system is Leishmania donovani. Put plainly: Antileishmanial activity against Leishmania donovani by DNA fluorescence assay. The format is functional, organism-based.
The subject of data set [3] is Leishmania donovani. Put plainly: Antileishmanial activity against Leishmania donovani at 10 ug/mL by DNA fluorescence assay. In kind it is functional, organism-based. Put shortly: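 Leishmania donovani; parasite growth read by parasite DNA fluorescence, with amphotericin B as positive control.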
Data set [4] deals with Trypanosoma cruzi. Briefly: Antitrypanosomal activity against Trypanosoma cruzi Tulahuen infected in mouse 3T3 cells assessed as beta-galactosidase activity at 13.5 uM after 7 days by chagas bioassay. In kind it is functional, organism-based. The note with it: NIH3T3.
The test system of the next data set is Plasmodium falciparum. Put plainly: Antimalarial activity against chloroquine-resistant Plasmodium falciparum W2 at 13.5 uM after 48 hrs by fluorometric method. In kind it is functional, organism-based.
Data set [5] concerns Trypanosoma cruzi. Put plainly: Antitrypanosomal activity against Trypanosoma cruzi Tulahuen infected in mouse 3T3 cells assessed as beta-galactosidase activity after 7 days by chagas bioassay. The note with it: NIH3T3, 168 h.
Data set [6] deals with Leishmania donovani. Put plainly: Antileishmanial activity against Leishmania donovani at 13.4 uM by DNA fluorescence assay. In kind it is functional, organism-based.

pIC50: −log10 of the molar value. In brackets after ≈: the same amount, converted by molar mass. Activity calls are given as the source filed them. The rule behind the calls is not given here. Non-standard residues stand in square brackets, D forms with d. Residues, ends and D or L forms follow the SMILES beside them. *: point of attachment. Octanoyl(2R-Me,7,8-dehydro) = C=CCCCC[C@@H](C)C(=O)*; Oct7ynoyl(2R-Me) = C#CCCCC[C@@H](C)C(=O)*; NMeY = CN[C@@H](Cc1ccc(O)cc1)C(=O)O; NMeF = CN[C@@H](Cc1ccccc1)C(=O)O; X1 = CC(=O)CCCC[C@@H](C)C(=O)*; Oct(7)enoyl = C=CCCCCCC(=O)*; Oct(7)ynoyl = C#CCCCCCC(=O)*; NMeV = CN[C@H](C(=O)O)C(C)C; X5 = C#CCCCCC(C)CC(C)C(=O)*; Hept6ynoyl = C#CCCCCC(=O)*; X3 = CCCCCC[C@@H](C)C(=O)*; X6 = C#CCCCC[C@H](C)C(=O)*; NMeA = CN[C@@H](C)C(=O)O; X4 = C=CCCCCC(=O)*; X2 = C=CCCCC(=O)*

Regarding `C#CCCCCC(=O)N(C)[C@H](C(=O)N(C)[C@H](C(=O)N(C)[C@H](C(=O)N(C)[C@@H](C)C(=O)N(C)[C@@H](Cc1ccccc1)C(=O)N(C)C)C(C)C)C(C)C)C(C)C` (Hept6ynoyl-[NMeV][NMeV][NMeV][NMeA][NMeF]-NMe2), the selectivity ratio in data set [1] worked out at 50.2. Moreover, the negative logarithm of the IC50 (pIC50) in the data set with Vero was 3.81; with Leishmania donovani [2] it was 5.51.

As for `C#CCCCCC(=O)N(C)[C@H](C(=O)N(C)[C@H](C(=O)N(C)[C@H](C(=O)N(C)[C@@H](C)C(=O)N(C)[C@@H](Cc1ccccc1)C(=O)O)C(C)C)C(C)C)C(C)C` (Hept6ynoyl-[NMeV][NMeV][NMeV][NMeA][NMeF]-OH), in data set [1], the selectivity ratio was found to be 50.2. The negative-log IC50 (pIC50) with Vero is 3.55; in the data set on Leishmania donovani [2], 5.25.

Regarding `C#CCCCCC(=O)N(C)[C@H](C(=O)N(C)[C@H](C(=O)N(C)[C@H](C(=O)N(C)[C@@H](C)C(=O)N(C)[C@@H](Cc1ccccc1)C(=O)OC)C(C)C)C(C)C)C(C)C` (Hept6ynoyl-[NMeV][NMeV][NMeV][NMeA][NMeF]-OMe), the pIC50 with Vero is 4.38; with Leishmania donovani [2], less than 4.85.

`C=CCCCC(=O)N(C)[C@H](C(=O)N(C)[C@H](C(=O)N(C)[C@H](C(=O)N(C)[C@@H](C)C(=O)N(C)[C@@H](Cc1ccccc1)C(=O)N(C)C)C(C)C)C(C)C)C(C)C` (X2-[NMeV][NMeV][NMeV][NMeA][NMeF]-NMe2): the selectivity ratio in data set [1] was determined as 13.9. Further, the pIC50 in the data set on Vero was 4.03; in the data set with Leishmania donovani [2], 5.17.

As for `C=CCCCCC(=O)N(C)[C@H](C(=O)N(C)[C@H](C(=O)N(C)[C@H](C(=O)N(C)[C@@H](C)C(=O)N(C)[C@@H](Cc1ccccc1)C(=O)N(C)C)C(C)C)C(C)C)C(C)C` (X4-[NMeV][NMeV][NMeV][NMeA][NMeF]-NMe2), the selectivity ratio in data set [1] is 8.8. For the same compound, the values for the pIC50 with Vero and in the data set on Leishmania donovani [2] were 4.86 and 5.57, respectively.

Turning to `C=CCCCCC(=O)N(C)[C@H](C(=O)N(C)[C@H](C(=O)N(C)[C@H](C(=O)N(C)[C@@H](C)C(=O)N(C)[C@@H](Cc1ccccc1)C(=O)O)C(C)C)C(C)C)C(C)C` (X4-[NMeV][NMeV][NMeV][NMeA][NMeF]-OH), the results for the negative logarithm of the IC50 (pIC50) in the data set with Vero and in the data set on Leishmania donovani [2] were less than 4.15 and less than 4.85, respectively.

For `C=CCCCCC(=O)N(C)[C@H](C(=O)N(C)[C@H](C(=O)N(C)[C@H](C(=O)N(C)[C@@H](C)C(=O)N(C)[C@@H](Cc1ccccc1)C(=O)OC)C(C)C)C(C)C)C(C)C` (X4-[NMeV][NMeV][NMeV][NMeA][NMeF]-OMe), the pIC50 with Vero is 4.61; with Leishmania donovani [2] it was less than 4.85.

For `C#CCCCCC(C)CC(C)C(=O)N(C)[C@@H](Cc1ccccc1)C(=O)N[C@@H](C)C(=O)N(C)[C@@H](C)C(=O)N(C)[C@@H](Cc1ccc(OC)cc1)C(N)=O` (stereo not given in full) (X5-[NMeF]A[NMeA][NMeY](Me)-NH2), the result in the data set with Leishmania donovani [3] was inactive.

For the compound `C#CCCCC[C@H](C)C(=O)N(C)[C@@H](Cc1ccccc1)C(=O)N[C@@H](C)C(=O)N(C)[C@@H](C)C(=O)N(C)[C@@H](Cc1ccc(OC)cc1)C(N)=O` (X6-[NMeF]A[NMeA][NMeY](Me)-NH2), the outcome in the data set on Leishmania donovani [3] was inactive.

Take `C#CCCCC[C@H](C)C(=O)N(C)[C@H](C(=O)N(C)[C@H](C(=O)N(C)[C@H](C(=O)N(C)[C@@H](Cc1ccccc1)C(N)=O)C(C)C)C(C)C)C(C)C` (X6-[NMeV][NMeV][NMeV][NMeF]-NH2): the outcome with Leishmania donovani [3] was inactive.

For the compound `C#CCCCC[C@H](C)C(=O)N(C)[C@H](C(=O)N(C)[C@H](C(=O)N(C)[C@H](C(=O)N(C)[C@H](C(N)=O)C(C)C)C(C)C)C(C)C)C(C)C` (X6-[NMeV][NMeV][NMeV][NMeV]-NH2), the outcome in the data set on Leishmania donovani [3] was inactive.

For the compound `C=CCCCCCC(=O)N(C)[C@H](C(=O)N(C)[C@H](C(=O)N(C)[C@H](C(=O)N(C)[C@@H](C)C(=O)N(C)[C@@H](Cc1ccccc1)C(=O)O)C(C)C)C(C)C)C(C)C` ({Oct(7)enoyl}-[NMeV][NMeV][NMeV][NMeA][NMeF]-OH), in data set [1], the selectivity ratio came to 46.9. The pIC50 in the data set on Vero is 3.72; in the data set on Leishmania donovani [2], 5.39.

Regarding `C=CCCCCCC(=O)N(C)[C@H](C(=O)N(C)[C@H](C(=O)N(C)[C@H](C(=O)N(C)[C@@H](C)C(=O)N(C)[C@@H](Cc1ccccc1)C(=O)OC)C(C)C)C(C)C)C(C)C` ({Oct(7)enoyl}-[NMeV][NMeV][NMeV][NMeA][NMeF]-OMe), the pIC50 in the data set on Vero is 4.73; in the data set with Leishmania donovani [2], less than 4.85.

Regarding `C#CCCCCCC(=O)N(C)[C@H](C(=O)N(C)[C@H](C(=O)N(C)[C@H](C(=O)N(C)[C@@H](C)C(=O)N(C)[C@@H](Cc1ccccc1)C(=O)N(C)C)C(C)C)C(C)C)C(C)C` ({Oct(7)ynoyl}-[NMeV][NMeV][NMeV][NMeA][NMeF]-NMe2), the selectivity ratio in data set [1] was found to be 27. The negative logarithm of the IC50 (pIC50) was 3.80 in the data set on Vero and 5.23 in the data set with Leishmania donovani [2].

Turning to `C#CCCCCCC(=O)N(C)[C@H](C(=O)N(C)[C@H](C(=O)N(C)[C@H](C(=O)N(C)[C@@H](C)C(=O)N(C)[C@@H](Cc1ccccc1)C(=O)O)C(C)C)C(C)C)C(C)C` ({Oct(7)ynoyl}-[NMeV][NMeV][NMeV][NMeA][NMeF]-OH), the values for the pIC50 in the data set with Vero and in the data set with Leishmania donovani [2] were less than 4.16 and less than 4.85, respectively.

Consider `C#CCCCCCC(=O)N(C)[C@H](C(=O)N(C)[C@H](C(=O)N(C)[C@H](C(=O)N(C)[C@@H](C)C(=O)N(C)[C@@H](Cc1ccccc1)C(=O)OC)C(C)C)C(C)C)C(C)C` ({Oct(7)ynoyl}-[NMeV][NMeV][NMeV][NMeA][NMeF]-OMe), for which the pIC50 in the data set on Vero was 4.57; with Leishmania donovani [2], less than 4.85.

As to `CC(=O)CCCC[C@@H](C)C(=O)N(C)[C@H](C(=O)N(C)[C@H](C(=O)N[C@H](C(=O)N(C)[C@@H](C)C(=O)N(C)[C@@H](Cc1ccccc1)C(N)=O)C(C)C)C(C)C)C(C)C` [ALMIRAMIDE A] (X1-[NMeV][NMeV]V[NMeA][NMeF]-NH2), the result in the data set on Trypanosoma cruzi [4] and in the data set on Plasmodium falciparum was inactive. Further, the negative-log IC50 (pIC50) with Vero was 3.95; with Leishmania donovani [2], less than 4.87.

Regarding `C#CCCCC[C@@H](C)C(=O)N(C)[C@H](C(=O)N(C)[C@H](C(=O)N[C@H](C(=O)N(C)[C@@H](C)C(=O)N(C)[C@@H](Cc1ccccc1)C(N)=O)C(C)C)C(C)C)C(C)C` [ALMIRAMIDE B] ({Oct7ynoyl(2R-Me)}-[NMeV][NMeV]V[NMeA][NMeF]-NH2), in data set [1], the selectivity ratio was found to be 21.8. Further, the result in the data set with Trypanosoma cruzi [4] and in the data set on Plasmodium falciparum was inactive. Also, the pIC50 in the data set on Vero was 4.28; in the data set on Leishmania donovani [2], 5.62.

Turning to `C=CCCCC[C@@H](C)C(=O)N(C)[C@H](C(=O)N(C)[C@H](C(=O)N[C@H](C(=O)N(C)[C@@H](C)C(=O)N(C)[C@@H](Cc1ccccc1)C(N)=O)C(C)C)C(C)C)C(C)C` [ALMIRAMIDE C] ({Octanoyl(2R-Me,7,8-dehydro)}-[NMeV][NMeV]V[NMeA][NMeF]-NH2), in data set [1], the selectivity ratio was found to be 17.4. Moreover, the result in the data set on Trypanosoma cruzi [4] and with Plasmodium falciparum was inactive. Besides, the pIC50 in the data set on Vero is 4.48; in the data set with Leishmania donovani [2] it was 5.72.

Compound `C[C@@H]1[C@H](O)[C@@H](C)/C=C/C=C/C=C/C=C/C=C/C=C/C=C/[C@H](O[C@@H]2O[C@H](C)[C@@H](O)[C@H](N)[C@@H]2O)C[C@@H]2O[C@](O)(C[C@@H](O)C[C@@H](O)[C@H](O)CC[C@@H](O)C[C@@H](O)CC(=O)O[C@H]1C)C[C@H](O)[C@H]2C(=O)O` [AMPHOTERICIN B] yielded an IC50 in the data set with Leishmania donovani [2] of 0.08 µg/mL.

For `CCCCCCCCCCCCCCCCOP(=O)([O-])OCC[N+](C)(C)C` [MILTEFOSINE], the pIC50 in the data set with Leishmania donovani [2] is 6.30.

In the case of `C#CCCCC[C@@H](C)C(=O)N(C)[C@H](C(=O)N(C)[C@H](C(=O)N(C)[C@H](C(=O)N(C)[C@@H](C)C(=O)N(C)[C@@H](Cc1ccccc1)C(N)=O)C(C)C)C(C)C)C(C)C` [MONOMETHYLALMIRAMIDE B] ({Oct7ynoyl(2R-Me)}-[NMeV][NMeV][NMeV][NMeA][NMeF]-NH2), the pIC50 in the data set on Leishmania donovani [2] is 5.80.

With `CC1CS(=O)(=O)CCN1/N=C/c1ccc([N+](=O)[O-])o1` (stereo not given) [NIFURTIMOX], in the data set on Trypanosoma cruzi [5], the IC50 was found to be 3 µg/mL (≈ 10.4 µM).

Take `C#CCCCC[C@@H](C)C(=O)N(C)[C@H](C(=O)N(C)[C@H](C(=O)N(C)[C@H](C(=O)N(C)[C@@H](C)C(=O)N(C)[C@@H](Cc1ccccc1)C(=O)N(C)C)C(C)C)C(C)C)C(C)C` [PERMETHYLALMIRAMIDE B] ({Oct7ynoyl(2R-Me)}-[NMeV][NMeV][NMeV][NMeA][NMeF]-NMe2): the pIC50 in the data set with Leishmania donovani [2] was 5.64.

Take `CCCCCC[C@@H](C)C(=O)N(C)[C@H](C(=O)N(C)[C@H](C(=O)N[C@H](C(=O)N(C)[C@@H](C)C(=O)N(C)[C@@H](Cc1ccccc1)C(N)=O)C(C)C)C(C)C)C(C)C` [TETRAHYDROALMIRAMIDE B] (X3-[NMeV][NMeV]V[NMeA][NMeF]-NH2): the outcome with Leishmania donovani [6] was inactive. This compound also gave a negative logarithm of the IC50 (pIC50) in the data set on Leishmania donovani [2] of less than 4.86.
